According to ChEMBL document CHEMBL1132105, “Substituted analogues of GV150526 as potent glycine binding site antagonists in animal models of cerebral ischemia” (J Med Chem, 1999):

Tests used:
Glutamate NMDA receptor = experiment: Inhibition of [3H]glycine binding to N-methyl-D-aspartate glutamate receptor in synaptic membranes of rat cerebral cortex; format: cell membranes
How it was run: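 Crude synaptic membranes from adult rat cerebral cortex; 20 nM [3H]glycine, 50 mM Tris/citrate pH 7.10, 20 min at 4 °C. Seven concentrations in duplicate; stock 5 mM in DMSO. Ki from at least six-point inhibition curves by nonlinear fitting; geometric mean of at least three experiments.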

Albumin = Albumin (Rattus norvegicus, UniProt P02770); experiment: Binding to rat serum albumin
Sequence of Albumin (P02770 whole entry): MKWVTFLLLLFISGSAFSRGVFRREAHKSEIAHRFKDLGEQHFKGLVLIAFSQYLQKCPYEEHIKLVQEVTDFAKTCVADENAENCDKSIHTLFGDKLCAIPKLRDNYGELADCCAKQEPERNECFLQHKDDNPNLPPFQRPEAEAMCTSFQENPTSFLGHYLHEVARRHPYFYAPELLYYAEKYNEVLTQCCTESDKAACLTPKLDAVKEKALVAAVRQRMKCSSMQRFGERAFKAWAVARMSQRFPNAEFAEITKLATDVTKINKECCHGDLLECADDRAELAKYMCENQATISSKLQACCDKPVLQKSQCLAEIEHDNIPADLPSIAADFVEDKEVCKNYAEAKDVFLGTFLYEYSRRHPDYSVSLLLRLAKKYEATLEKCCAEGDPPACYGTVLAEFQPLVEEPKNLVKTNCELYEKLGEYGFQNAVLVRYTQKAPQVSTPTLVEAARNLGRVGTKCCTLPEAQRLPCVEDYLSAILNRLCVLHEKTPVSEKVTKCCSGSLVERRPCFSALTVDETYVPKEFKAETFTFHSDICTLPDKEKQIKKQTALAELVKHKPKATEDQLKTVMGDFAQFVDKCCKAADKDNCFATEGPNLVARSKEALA

Mus musculus [1] = experiment: Inhibition of NMDA-induced convulsions in mice by the compound when administered by peroral route; format: functional; conditions: po
How it was run: (§1)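 Male CD-1 mice (18-29 g); test compound given iv (1 min) or po (1 h) before icv NMDA (1 nmol/mouse). Animals observed 30 min for generalized seizures and scored protected if none occurred. Percentage protected per group recorded; ED50 estimated with 95% confidence limits.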

Mus musculus [2] = experiment: Inhibition of NMDA-induced convulsions in mice by the compound when administered by intravenous route; format: functional; how it was run: as §1
Rattus norvegicus [3] = species on record: Rattus norvegicus; experiment: Percent damage reduction; format: functional; parameters: concentration or dose not given beside the values
How it was run: (§2)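 Permanent distal MCA electrocoagulation in male Sprague-Dawley rats (280-350 g) under chloral hydrate (400 mg/kg ip), normothermic; compound iv 5 min before occlusion, in 3% DMSO in water. At 24 h, 0.5 mm coronal slices stained with 2% TTC (37 °C, 20 min); infarct volume by trapezoidal rule, n = 8; reduction vs vehicle.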

Rattus norvegicus [4] = experiment: Postischemic effect of the compound in the MACo model in rats measured 24 hr after occlusion at an intravenous dose of 1 mg/kg.; format: functional
How it was run: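 Male Sprague-Dawley rats (280-350 g), permanent distal MCA electrocoagulation under chloral hydrate; single iv bolus 1 mg/kg given 6 h after occlusion, vehicle 3% DMSO in water. Infarct volume from TTC-stained 0.5 mm coronal slices 24 h after occlusion, trapezoidal rule, n = 8.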

Rattus norvegicus [5] = experiment: Preischemic effect of the compound in the MACo model in rats measured 24 hr after occlusion at an intravenous dose of 3 mg/kg.; format: functional; how it was run: as §2
[6] = biological target: Glutamate receptor ionotropic, kainate; experiment: Inhibition of binding of [3H]kainate to Ionotropic glutamate receptor kainate in synaptic membranes of rat cerebral cortex; format: cell membranes
How it was run: (§3)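 Rat cortical membrane radioligand binding; compounds from 5 mM DMSO stock tested at five concentrations, 10 nM to 100 µM, with a reference compound as internal control.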

[7] = Inhibition of binding of [3H]CPP in presence of glutamate to glutamate binding site of N-methyl-D-aspartate glutamate receptor in synaptic membranes of rat cerebral cortex; format: cell membranes
Rattus norvegicus [8] = experiment: Preischemic effect of the compound in the MACo model in rats measured 24 hr after occlusion at an intravenous dose of 0.3 mg/kg.; format: functional; how it was run: as §2
[9] = Effective dose was evaluated; format: functional
Rattus norvegicus [10] = experiment: Preischemic effect of the compound in the MACo model in rats measured 24 h after occlusion at an intravenous dose of 1 mg/kg.; format: functional; how it was run: as §2
[11] = biological target: Glutamate receptor ionotropic, AMPA (Rattus norvegicus, UniProt P19490+P19491+P19492+P19493); experiment: Inhibition of binding of [3H]AMPA to Ionotropic glutamate receptor AMPA in synaptic membranes of rat cerebral cortex; format: cell membranes; how it was run: as §3
Rattus norvegicus [12] = experiment: Preischemic effect of the compound in the MACo model in rats measured 24 hr after occlusion at an intravenous dose of 0.1 mg/kg.; format: functional; how it was run: as §2

**Q.** For `COc1ccc(NC(=O)NCc2ccc(NC(=O)/C=C/c3c(C(=O)[O-])[nH]c4cc(Cl)cc(Cl)c34)cc2)cc1.[Na+]`, which “Log Ki” value (Glutamate NMDA receptor) is on record?
**A.** -7.69

**Q.** For `O=C(/C=C/c1c(C(=O)[O-])[nH]c2cc(Cl)cc(Cl)c12)NC12CC3CC(CC(C3)C1)C2.[Na+]`, which “RSA tR” value (Albumin) is on record?
**A.** 141.2 min

**Q.** Which “Log Ki” value (Glutamate NMDA receptor) does the source give for `C[C@@H](NC(N)=O)c1ccc(NC(=O)/C=C/c2c(C(=O)[O-])[nH]c3cc(Cl)cc(Cl)c23)cc1.[Na+]` here?
**A.** -7.93

**Q.** With `Nc1ccc(NC(=O)/C=C/c2c(C(=O)[O-])[nH]c3cc(Cl)cc(Cl)c23)cc1.[Na+]` as the compound, how does the “RSA tR” value (Albumin) read?
**A.** 23.2 min

**Q.** Which results are given for `NC(=O)Nc1ccc(NC(=O)/C=C/c2c(C(=O)[O-])[nH]c3cc(Cl)cc(Cl)c23)cc1.[Na+]`?
**A.** ED50 (Mus musculus [1]): 9.6 mg/kg; ED50 (Mus musculus [2]): 0.55 mg/kg; RSA tR (Albumin): 28.3 min; Log Ki (Glutamate NMDA receptor): -8.8

**Q.** What does the source list for `CC/N=C(\S)NCc1ccc(NC(=O)/C=C/c2c(C(=O)[O-])[nH]c3cc(Cl)cc(Cl)c23)cc1.[Na+]`?
**A.** RSA tR (Albumin): 34.1 min; Log Ki (Glutamate NMDA receptor): -7.91

**Q.** Which “RSA tR” value (Albumin) does the source give for `O=C(/C=C/c1c(C(=O)[O-])[nH]c2cc(Cl)cc(Cl)c12)NC1CCCCC1.[Na+]` here?
**A.** 25.7 min

**Q.** With `CC(=O)Nc1ccc(NC(=O)/C=C/c2c(C(=O)[O-])[nH]c3cc(Cl)cc(Cl)c23)cc1.[Na+]` as the compound, how does the “RSA tR” value (Albumin) read?
**A.** 31.6 min

**Q.** Which “Log Ki” value (Glutamate NMDA receptor) does the source give for `O=C(/C=C/c1c(C(=O)[O-])[nH]c2cc(Cl)cc(Cl)c12)Nc1ccc(CNC(=O)Nc2cccnc2)cc1.[Na+]` here?
**A.** -7.83

**Q.** For `C[C@H](NC(N)=O)c1ccc(NC(=O)/C=C/c2c(C(=O)[O-])[nH]c3cc(Cl)cc(Cl)c23)cc1.[Na+]`, which “Log Ki” value (Glutamate NMDA receptor) is on record?
**A.** -8.2

**Q.** Which “RSA tR” value (Albumin) does the source give for `O=C(/C=C/c1c(C(=O)[O-])[nH]c2cc(Cl)cc(Cl)c12)NCc1ccccc1.[Na+]` here?
**A.** 66.9 min

**Q.** Which results are given for `O=C(/C=C/c1c(C(=O)[O-])[nH]c2cc(Cl)cc(Cl)c12)Nc1ccc(CNC(=O)NC2CCOCC2)cc1.[Na+]`?
**A.** RSA tR (Albumin): 29.6 min; Log Ki (Glutamate NMDA receptor): -8.15

**Q.** With `CCNC(=O)NCc1ccc(NC(=O)/C=C/c2c(C(=O)[O-])[nH]c3cc(Cl)cc(Cl)c23)cc1.[Na+]` as the compound, how does the “Log Ki” value (Glutamate NMDA receptor) read?
**A.** -8.62

**Q.** For `NC(=O)NCc1ccc(NC(=O)/C=C/c2c(C(=O)[O-])[nH]c3cc(Cl)cc(Cl)c23)cc1.[Na+]`, which damage reduction (Rattus norvegicus [3]) is on record?
**A.** 41% [middle of 5 runs]

**Q.** What about the Infarct volume (Rattus norvegicus [4]) of the same compound?
**A.** 54.7 mm**3

**Q.** What about the ED50 (Mus musculus [1]) of the same compound?
**A.** 2 mg/kg

**Q.** What about the ED50 (Mus musculus [2]) of the same compound?
**A.** 0.07 mg/kg

**Q.** And the Infarct volume (Rattus norvegicus [5])?
**A.** 27.8 mm**3

**Q.** What about the “RSA tR” value (Albumin) of the same compound?
**A.** 40.7 min

**Q.** What about the “Log Ki” value [6] of the same compound?
**A.** -4.68

**Q.** What about the “Log Ki” value [7] of the same compound?
**A.** -3.48

**Q.** What about the Infarct volume (Rattus norvegicus [8]) of the same compound?
**A.** 36.4 mm**3

**Q.** And the ED50 [9]?
**A.** 0.2 mg/kg

**Q.** And the Infarct volume (Rattus norvegicus [10])?
**A.** 38.9 mm**3

**Q.** What about the “Log Ki” value (Glutamate NMDA receptor) of the same compound?
**A.** -8.67

**Q.** And the Ki [11]?
**A.** 105 µM

**Q.** What about the Infarct volume (Rattus norvegicus [12]) of the same compound?
**A.** 61.9 mm**3

**Q.** Which “Log Ki” value (Glutamate NMDA receptor) does the source give for `O=C(/C=C/c1c(C(=O)[O-])[nH]c2cc(Cl)cc(Cl)c12)Nc1ccc(CNC(=O)Nc2ccccc2)cc1.[Na+]` here?
**A.** -7.7

**Q.** What does the source list for `NC(=O)NCCc1ccc(NC(=O)/C=C/c2c(C(=O)[O-])[nH]c3cc(Cl)cc(Cl)c23)cc1.[Na+]`?
**A.** ED50 (Mus musculus [1]): 17.3 mg/kg; ED50 (Mus musculus [2]): 0.14 mg/kg; RSA tR (Albumin): 33.9 min; Log Ki (Glutamate NMDA receptor): -8.2

**Q.** Which “Log Ki” value (Glutamate NMDA receptor) does the source give for `O=C(/C=C/c1c(C(=O)[O-])[nH]c2cc(Cl)cc(Cl)c12)Nc1ccc(CNC(=O)NC2CC2)cc1.[Na+]` here?
**A.** -8.25

**Q.** Which “Log Ki” value (Glutamate NMDA receptor) does the source give for `O=C(O)CNC(=O)NCc1ccc(NC(=O)/C=C/c2c(C(=O)[O-])[nH]c3cc(Cl)cc(Cl)c23)cc1.[Na+]` here?
**A.** -8.57

**Q.** For `O=C(/C=C/c1c(C(=O)[O-])[nH]c2cc(Cl)cc(Cl)c12)Nc1ccccc1.[Na+]` [GAVESTINEL SODIUM], which ED50 (Mus musculus [1]) is on record?
**A.** 6 mg/kg

**Q.** And the ED50 (Mus musculus [2])?
**A.** 0.06 mg/kg

**Q.** And the “RSA tR” value (Albumin)?
**A.** 60.1 min

**Q.** What about the “Log Ki” value (Glutamate NMDA receptor) of the same compound?
**A.** -8.49

**Q.** With `O=c1[nH]c2cc(Cl)c(Cl)c([N+](=O)[O-])c2[nH]c1=O` [LICOSTINEL] as the compound, how does the “RSA tR” value (Albumin) read?
**A.** 12.1 min
